Reference: ChEMBL document CHEMBL1649538 (2009)
In brackets after ≈: the same amount, converted by molar mass.

Experiments:
Assay type in all cases: functional
[1] = test system: Staphylococcus aureus; experiment: Antibacterial activity against methicillin-resistant Staphylococcus aureus by broth microdilution method
[2] = test system: Staphylococcus epidermidis; experiment: Antibacterial activity against slime-negative Staphylococcus epidermidis M7 after 24 hrs by CLSI method; details: M7, 24 h
[3] = test system: Staphylococcus epidermidis; experiment: Antibacterial activity against slime-negative Staphylococcus epidermidis M7 assessed as inhibition of biofilm formation after 24 hrs by CLSI method
Method in brief: (§1)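 Modified Calgary pin-lid device. Inoculum of 7 log10 CFU/ml was prepared by direct colony suspension from 24-h TSA growth. Biofilm grew on pins for 24 h at 35°C on a rocking table in TSB with 1% glucose and 2% NaCl. Pins were rinsed three times in PBS and exposed 24 h at 35°C to serial antibiotic dilutions. MBIC is the last well without visible growth. Quadruplicate.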

[4] = test system: Staphylococcus epidermidis; experiment: Antibacterial activity against slime-negative Staphylococcus epidermidis M7 assessed as induction of biofilm eradication after 24 hrs by CLSI method
Method in brief: (§2)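 Pin-lid biofilms were grown 24 h at 35°C in TSB with 1% glucose and 2% NaCl (7 log10 CFU/ml start), rinsed in PBS, and exposed 24 h at 35°C to serial antibiotic dilutions. Pin bacteria were dispersed by sonication and vortexing. Counts were plated in duplicate on TSA (detection limit 2.4 CFU/ml) or read as turbidity at 570 nm. Quadruplicate.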

[5] = test system: Staphylococcus epidermidis; experiment: Antibacterial activity against Staphylococcus epidermidis RP62A after 24 hrs by CLSI method
[6] = test system: Staphylococcus epidermidis; experiment: Antibacterial activity against Staphylococcus epidermidis RP62A assessed as inhibition of biofilm formation after 24 hrs by CLSI method; method in brief: as §1
[7] = test system: Staphylococcus epidermidis; experiment: Antibacterial activity against Staphylococcus epidermidis RP62A assessed as induction of biofilm eradication after 24 hrs by CLSI method; method in brief: as §2
[8] = test system: Staphylococcus aureus; experiment: Antibacterial activity against Staphylococcus aureus ATCC 35556 after 24 hrs by CLSI method; details: ATCC 35556, 24 h
Method in brief: (§3)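 Conventional MIC determined in duplicate following CLSI dilution guidelines, with cultures incubated at 35°C.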

[9] = test system: Staphylococcus aureus; experiment: Antibacterial activity against Staphylococcus aureus ATCC 35556 assessed as inhibition of biofilm formation after 24 hrs by CLSI method; method in brief: as §1
[10] = test system: Staphylococcus aureus; experiment: Antibacterial activity against Staphylococcus aureus ATCC 35556 assessed as induction of biofilm eradication after 24 hrs by CLSI method; method in brief: as §2
[11] = test system: Enterococcus faecalis; experiment: Antibacterial activity against Enterococcus faecalis ATCC 29212 after 24 hrs by CLSI method; details: ATCC 29212, 24 h; method in brief: as §3
[12] = test system: Enterococcus faecalis; experiment: Antibacterial activity against Enterococcus faecalis ATCC 29212 assessed as inhibition of biofilm formation after 24 hrs by CLSI method; method in brief: as §1
[13] = test system: Enterococcus faecalis; experiment: Antibacterial activity against Enterococcus faecalis ATCC 29212 assessed as induction of biofilm eradication after 24 hrs by CLSI method; method in brief: as §2
[14] = test system: Staphylococcus aureus; experiment: Antibacterial activity against methicillin-susceptible Staphylococcus aureus L2 after 24 hrs by CLSI method; details: L2, 24 h; method in brief: as §3
[15] = test system: Staphylococcus aureus; experiment: Antibacterial activity against methicillin-susceptible Staphylococcus aureus L2 assessed as inhibition of biofilm formation after 24 hrs by CLSI method; method in brief: as §1
[16] = test system: Staphylococcus aureus; experiment: Antibacterial activity against methicillin-susceptible Staphylococcus aureus L2 assessed as induction of biofilm eradication after 24 hrs by CLSI method; method in brief: as §2
[17] = test system: Staphylococcus aureus; experiment: Antibacterial activity against methicillin-resistant Staphylococcus aureus L32 after 24 hrs by CLSI method; details: L32, 24 h; method in brief: as §3
[18] = test system: Staphylococcus aureus; experiment: Antibacterial activity against methicillin-resistant Staphylococcus aureus L32 assessed as induction of biofilm eradication after 24 hrs by CLSI method; method in brief: as §2
[19] = test system: Staphylococcus aureus; experiment: Antibacterial activity against methicillin-resistant Staphylococcus aureus L83 after 24 hrs by CLSI method; details: L83, 24 h; method in brief: as §3
[20] = test system: Staphylococcus aureus; experiment: Antibacterial activity against methicillin-resistant Staphylococcus aureus L32 assessed as inhibition of biofilm formation after 24 hrs by CLSI method; method in brief: as §1
[21] = test system: Staphylococcus aureus; experiment: Antibacterial activity against methicillin-resistant Staphylococcus aureus L83 assessed as inhibition of biofilm formation after 24 hrs by CLSI method; method in brief: as §1
[22] = test system: Staphylococcus aureus; experiment: Antibacterial activity against methicillin-resistant Staphylococcus aureus L83 assessed as induction of biofilm eradication after 24 hrs by CLSI method; method in brief: as §2

Compound | MBIC [3] | MBEC [4] | MBC [5] | MBIC [6] | MBEC [7] | MBC [8] | MBIC [9] | MBEC [10] | MBC [11] | MIC [11] | MBIC [12] | MBEC [13] | MBC [14] | MBIC [15] | MBEC [16] | MBC [17] | MBEC [18] | MBC [19] | other results
CCCCCCCCCCNCCN[C@@]1(C)C[C@H](O[C@H]2[C@H](Oc3c4cc5cc3Oc3ccc(cc3Cl)[C@@H](O)[C@@H](NC(=O)[C@@H](CC(C)C)NC)C(=O)N[C@@H](CC(N)=O)C(=O)N[C@H]5C(=O)N[C@H]3C(=O)N[C@H](C(=O)N[C@H](C(=O)O)c5cc(O)c(CNCP(=O)(O)O)c(O)c5-c5cc3ccc5O)[C@H](O)c3ccc(c(Cl)c3)O4)O[C@H](CO)[C@@H](O)[C@@H]2O)O[C@@H](C)[C@H]1O [TELAVANCIN] | 0.5 µg/mL | 0.5 µg/mL | 0.125 µg/mL (≈ 0.0712 µM) | 0.5 µg/mL | 1 µg/mL | 0.25 µg/mL (≈ 0.142 µM) | 0.25 µg/mL | 0.125 µg/mL | 1 µg/mL (≈ 0.57 µM) | 0.25 µg/mL (≈ 0.142 µM) | 1 µg/mL | 1 µg/mL | 0.125 µg/mL (≈ 0.0712 µM) | 1 µg/mL | 1 µg/mL | 0.125 µg/mL (≈ 0.0712 µM) | 2 µg/mL | 0.125 µg/mL (≈ 0.0712 µM) | MIC [1]: 0.06 µg/mL (≈ 0.0342 µM); MBC [2]: 0.125 µg/mL (≈ 0.0712 µM); MIC [2]: 0.125 µg/mL (≈ 0.0712 µM); MIC [5]: 0.125 µg/mL (≈ 0.0712 µM); MIC [8]: 0.06 µg/mL (≈ 0.0342 µM); MIC [14]: 0.06 µg/mL (≈ 0.0342 µM); MIC [17]: 0.03 µg/mL (≈ 0.0171 µM); MIC [19]: 0.06 µg/mL (≈ 0.0342 µM)
CN[C@H](CC(C)C)C(=O)N[C@H]1C(=O)N[C@@H](CC(N)=O)C(=O)N[C@H]2C(=O)N[C@H]3C(=O)N[C@H](C(=O)N[C@H](C(=O)O)c4cc(O)cc(O)c4-c4cc3ccc4O)[C@H](O)c3ccc(c(Cl)c3)Oc3cc2cc(c3O[C@@H]2O[C@H](CO)[C@@H](O)[C@H](O)[C@H]2O[C@H]2C[C@](C)(N)[C@H](O)[C@H](C)O2)Oc2ccc(cc2Cl)[C@H]1O [VANCOMYCIN] | 8 µg/mL | 2 µg/mL | 2 µg/mL (≈ 1.38 µM) | 4 µg/mL | 4 µg/mL | 2 µg/mL (≈ 1.38 µM) | 16 µg/mL | >256 µg/mL | 16 µg/mL (≈ 11 µM) | 2 µg/mL (≈ 1.38 µM) | 16 µg/mL | >256 µg/mL | 2 µg/mL (≈ 1.38 µM) | 16 µg/mL | >256 µg/mL | 2 µg/mL (≈ 1.38 µM) | >256 µg/mL | 2 µg/mL (≈ 1.38 µM) | MBIC [20]: 8 µg/mL; MBIC [21]: 4 µg/mL; MBEC [22]: >256 µg/mL
